Test results as given in ChEMBL document CHEMBL3351316, “Scaffold hopping approach on the route to selective tankyrase inhibitors” (Eur J Med Chem, 2014).

Assays:
[1] = target: T1, Poly [ADP-ribose] polymerase tankyrase-2 (Homo sapiens, UniProt Q9H2K2); experiment: Inhibition of GST-tagged human recombinant TNKS2 incubated for 1 hr using NAD+, biotinylated NAD+ and activated DNA by luminescence based assay
T1 sequence (Q9H2K2 whole entry): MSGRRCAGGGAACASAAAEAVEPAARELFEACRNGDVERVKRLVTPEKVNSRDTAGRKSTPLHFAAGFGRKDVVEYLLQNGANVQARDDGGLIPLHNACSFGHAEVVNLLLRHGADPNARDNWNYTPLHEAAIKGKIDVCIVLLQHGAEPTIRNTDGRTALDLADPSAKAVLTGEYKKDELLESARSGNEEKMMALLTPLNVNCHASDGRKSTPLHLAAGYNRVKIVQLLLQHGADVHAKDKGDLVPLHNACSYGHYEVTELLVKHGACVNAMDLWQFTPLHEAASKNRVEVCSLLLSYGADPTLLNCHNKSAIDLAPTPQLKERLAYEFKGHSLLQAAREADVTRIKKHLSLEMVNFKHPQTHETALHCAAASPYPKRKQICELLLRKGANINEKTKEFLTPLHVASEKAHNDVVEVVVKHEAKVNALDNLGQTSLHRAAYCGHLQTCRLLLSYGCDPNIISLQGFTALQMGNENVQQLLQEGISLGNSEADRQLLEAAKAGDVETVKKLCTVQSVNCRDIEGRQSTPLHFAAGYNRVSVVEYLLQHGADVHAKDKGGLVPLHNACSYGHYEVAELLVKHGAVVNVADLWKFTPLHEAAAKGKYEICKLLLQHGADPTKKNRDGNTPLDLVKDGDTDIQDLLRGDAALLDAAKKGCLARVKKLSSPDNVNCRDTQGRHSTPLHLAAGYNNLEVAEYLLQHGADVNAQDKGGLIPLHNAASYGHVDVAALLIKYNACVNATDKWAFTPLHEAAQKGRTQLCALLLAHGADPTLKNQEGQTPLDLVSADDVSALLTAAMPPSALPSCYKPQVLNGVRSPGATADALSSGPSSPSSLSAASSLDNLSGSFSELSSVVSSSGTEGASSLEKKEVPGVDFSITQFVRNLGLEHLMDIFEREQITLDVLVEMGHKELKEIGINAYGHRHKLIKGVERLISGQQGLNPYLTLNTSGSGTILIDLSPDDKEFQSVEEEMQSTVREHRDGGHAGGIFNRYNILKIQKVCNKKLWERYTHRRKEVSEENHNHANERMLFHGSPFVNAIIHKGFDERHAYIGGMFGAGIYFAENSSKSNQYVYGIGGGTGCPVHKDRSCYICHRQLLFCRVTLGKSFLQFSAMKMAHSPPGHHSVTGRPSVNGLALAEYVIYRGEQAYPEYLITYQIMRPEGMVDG

[2] = target: T2, Protein mono-ADP-ribosyltransferase TIPARP (Homo sapiens) (UniProt Q7Z3E1); experiment: Inhibition of human recombinant PARP7 at 10 uM incubated for 1 hr using NAD+, biotinylated NAD+ and activated DNA by luminescence based assay
T2 sequence (whole entry): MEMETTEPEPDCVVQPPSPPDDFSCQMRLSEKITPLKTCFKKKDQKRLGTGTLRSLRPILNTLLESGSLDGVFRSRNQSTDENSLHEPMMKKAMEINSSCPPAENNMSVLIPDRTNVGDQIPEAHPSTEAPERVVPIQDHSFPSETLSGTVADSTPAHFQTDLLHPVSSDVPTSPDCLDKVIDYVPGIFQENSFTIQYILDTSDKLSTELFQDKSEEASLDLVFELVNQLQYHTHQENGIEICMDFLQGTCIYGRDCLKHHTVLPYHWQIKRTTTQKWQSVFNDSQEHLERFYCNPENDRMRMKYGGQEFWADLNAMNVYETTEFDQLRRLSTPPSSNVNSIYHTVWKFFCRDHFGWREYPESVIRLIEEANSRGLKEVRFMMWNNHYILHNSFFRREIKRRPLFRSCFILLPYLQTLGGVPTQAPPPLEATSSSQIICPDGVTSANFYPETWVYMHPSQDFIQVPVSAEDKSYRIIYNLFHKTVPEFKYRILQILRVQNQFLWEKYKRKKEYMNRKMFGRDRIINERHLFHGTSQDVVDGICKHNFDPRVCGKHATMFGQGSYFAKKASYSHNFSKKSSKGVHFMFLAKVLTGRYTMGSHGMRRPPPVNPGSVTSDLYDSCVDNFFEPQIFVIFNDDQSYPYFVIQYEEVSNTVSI
In short: (§1)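 Recombinant PARP enzyme reactions were run in duplicate for 1 h at rt on histone-coated plates in Tris·HCl pH 8.0 buffer with NAD+, biotinylated NAD+ and activated DNA. Detection used streptavidin-HRP for 30 min at rt, then a chemiluminescent developer. % inhibition = 100 − % activity, scaled between the no-compound (100%) and no-enzyme (0%) signals.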

[3] = target: T3, Protein mono-ADP-ribosyltransferase PARP8 (Homo sapiens) (UniProt Q8N3A8); experiment: Inhibition of human recombinant PARP8 at 10 uM incubated for 1 hr using NAD+, biotinylated NAD+ and activated DNA by luminescence based assay; in short: as §1
T3 sequence (whole entry): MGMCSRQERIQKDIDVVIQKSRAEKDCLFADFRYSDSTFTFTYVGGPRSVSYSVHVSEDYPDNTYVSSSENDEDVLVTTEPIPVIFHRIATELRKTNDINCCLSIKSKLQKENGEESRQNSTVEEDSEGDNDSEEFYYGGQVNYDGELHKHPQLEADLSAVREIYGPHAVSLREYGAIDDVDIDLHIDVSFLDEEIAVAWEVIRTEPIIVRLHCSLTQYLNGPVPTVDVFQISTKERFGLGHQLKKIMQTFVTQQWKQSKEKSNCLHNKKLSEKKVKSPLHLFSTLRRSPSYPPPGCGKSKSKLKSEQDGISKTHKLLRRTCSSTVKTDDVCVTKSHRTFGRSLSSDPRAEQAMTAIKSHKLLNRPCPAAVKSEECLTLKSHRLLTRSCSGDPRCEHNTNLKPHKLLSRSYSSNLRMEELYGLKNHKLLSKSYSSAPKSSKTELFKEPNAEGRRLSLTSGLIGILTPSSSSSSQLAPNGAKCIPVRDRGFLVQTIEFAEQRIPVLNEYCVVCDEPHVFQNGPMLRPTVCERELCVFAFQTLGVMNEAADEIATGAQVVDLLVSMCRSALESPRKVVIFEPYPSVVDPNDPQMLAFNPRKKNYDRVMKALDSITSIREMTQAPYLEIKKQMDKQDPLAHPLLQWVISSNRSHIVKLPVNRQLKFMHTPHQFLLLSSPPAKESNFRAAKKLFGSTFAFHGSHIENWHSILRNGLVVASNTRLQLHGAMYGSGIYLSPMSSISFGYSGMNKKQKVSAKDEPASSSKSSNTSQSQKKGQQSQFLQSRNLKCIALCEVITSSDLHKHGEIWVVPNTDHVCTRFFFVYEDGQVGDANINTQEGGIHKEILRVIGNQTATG

## CC(C)(C)c1ccc(-c2nc3c(sc4ccccc43)c(=O)[nH]2)cc1
[1]
  IC50: 28.6 nM
[2]
  inhibition: 7%
[3]
  inhibition: 3%
